Assay outcomes deposited in PubChem BioAssay by Broad Institute.
Most compounds without a hit are left out; they make up all but 2% or so of the library.
HIF activator: HIF pathway transcriptional activation. U2OS HRE-luciferase reporter, luminescence; normalized: DMSO 0%, desferrioxamine 100%. activation, % at 7.5 µM (by protocol). hit rate 0.32% among 300,000. AID 1910;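 active = mean activation of at least 10% of the iron chelator positive control signal, with at least half of replicates also reaching 10%; inconclusive = mean and replicate majority disagree about reaching 10%; inactive = mean and most replicates under 10%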
T cruzi inh: blocks replication of Trypanosoma cruzi; hit rate 1.4% among 300,000; T. cruzi beta-gal in NIH3T3, luminescence, 90 h; AID 1885; inhibition, % (no concentration beside the values);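 active = mean inhibition across valid replicates above about 55%, limit read from the data; inconclusive = mean below that limit but half or more replicates reach it; inactive = mean below it, under half of replicates reach it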;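 also: signal also drops with host cell toxicity which is not excluded here; higher percent means less beta-gal luminescence so fewer parasites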
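System – NIH/3T3 host cells with β-galactosidase reporter T. cruzi · Doses – single 50 nL compound addition per well in DMSO · Reagent – 5000 T. cruzi trypomastigotes/well · Medium – Low-serum DMEM with 2% FBS · Timing – ≥90 h infection period, 3 h prior cell attachment · Evaluation – parasite load inhibition, % · Technique – GalScreen luminescence, 60 min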
AI-2 QS mod: Vibrio harveyi AI-2 quorum sensing modulation. Vibrio harveyi JMH597 AI-2 luminescence/OD600 ratio, 9 h; stronger effect = lower value; strain lacks LuxN and CqsS sensors; 0 = neutral-control median. activity change, % at 7.5 µM. hit rate 0.4% among 300,000. AID 2094; in the data active = activity change below about -75%, passing the limit was not always enough; inconclusive = no clear call, values can overlap the other calls;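 also: luminescence divided by OD600 gain over 9 h not by final OD600 alone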
ARNT TACC3 PPI: disruptors of human ARNT/TACC3 interaction; AlphaScreen His-ARNT PAS-B/GST-TACC3 binding, luminescence; TACC3 fragment carries E629A point mutation; inhibition, % at 9.99 µM; hit rate 0.66% among 390,000;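 active = mean inhibition of replicates at least 50% and at least half of replicates each reaching 50%; inconclusive = half or more replicates reach 50% but mean below 50%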
Numbers stand for hits; - = inactive; ? = inconclusive; . = not tested or not shown.

SMILES	HIF activator	T cruzi inh	AI-2 QS mod	ARNT TACC3 PPI
O=C(CN(c1ccc(Br)cc1)S(=O)(=O)c1ccc(Cl)c([N+](=O)[O-])c1)NCCc1ccccc1	-	75	-	-
COCCCNC(=S)N/N=C/c1ccc(O)cc1O	-	-	-	84.2
CCCCOC(=O)c1ccc(NC(=O)C(=O)NCc2cccnc2)cc1	25	-	-	-
COc1ccc(C2CC(c3cccs3)=NN2C(=O)CCC(=O)O)cc1 (centres undefined)	-	-	-	-
COc1ccc(S(=O)(=O)N(C)C[C@@H]2OCCCC[C@H](C)Oc3ccc(NC(=O)Nc4c(C)noc4C)cc3C(=O)N([C@H](C)CO)C[C@@H]2C)cc1	.	.	.	-
COc1ccc(CN2CCN(Cc3csc(C(C)=O)c3)CC2CCO)c(C)c1C (centres undefined)	-	55	-	.
C[C@@H]1CCCCO[C@@H](CN(C)C(=O)Nc2ccc(C(F)(F)F)cc2)[C@H](C)CN([C@@H](C)CO)C(=O)c2cc(NC(=O)Nc3ccc4c(c3)OCO4)ccc2O1	.	.	.	-
Cc1cc(C)c2nc(NC(=O)c3ccc([N+](=O)[O-])o3)sc2c1	-	-	-	-
CO[C@H]1CN(C)C(=O)c2cc(NS(=O)(=O)c3ccccc3C)ccc2OC[C@H](C)NC[C@@H]1C	.	.	.	-
O=[N+]([O-])c1ccc(-n2nnnc2-c2ccccc2)c([N+](=O)[O-])c1	-	62.3	-	-
COc1ccc(Br)cc1C(=O)Nc1ccc(Cc2ccncc2)cc1	-	73	-	-
Cc1cc(/C=N/N2CCN(C)CC2)c(C)n1-c1ccccc1F	-	67	-	-
O=C(Nc1ccc2c(c1)[C@H]1C[C@@H](CC(=O)N3CCOCC3)O[C@@H](CO)[C@H]1O2)c1ccc2c(c1)OCO2	.	.	.	-
O=C(C[n+]1ccccc1)N/N=C/c1cc(Br)ccc1O	-	-	-	64
CCCOC(=O)Nc1nc2ccccc2o1	-	-	-	-
Cc1ccc(C(C(=O)NCC2CCCO2)N(Cc2ccccc2)C(=O)c2ccc(-c3ccccc3)[nH]2)o1 (centres undefined)	-	-	-	-
C=CCn1c(Cc2csc(N)n2)nnc1SCC(=O)OCC	-	-	-	46
C[C@H](O)C#Cc1cnc2c(c1)C(=O)N([C@@H](C)CO)C[C@H](C)[C@H](CN(C)Cc1cccc(F)c1)O2	.	.	.	-
CCCNC(=O)C[C@H]1C[C@H]2c3cc(NC(=O)COC)ccc3O[C@H]2[C@@H](CO)O1	.	.	.	-
Cc1cc(C)c(S(=O)(=O)N2CCOC2CNC(=O)C(=O)NCCc2ccc(S(N)(=O)=O)cc2)c(C)c1 (centres undefined)	-	-	-	-
O=C(O)c1ccc2cccnc2c1O	-	-	-	-
O=C(Nc1ccccc1)Nc1cccc2nsnc12	11	-	-	-
C[C@H]1CN([C@@H](C)CO)C(=O)c2cc(NC(=O)CCC(F)(F)F)ccc2O[C@@H]1CN(C)CC1CCCCC1	.	.	.	-
C/C(=N\NC(N)=S)C1C2C3CC4C5CC(C42)C1C53 (centres undefined)	-	77	-	-
COc1ccc2[nH]c3c(=O)n(/N=C/c4ccc(OC)c(CN5CCCC5)c4)c(C)nc3c2c1	-	64.7	-	-
SMILES	HIF activator	T cruzi inh	AI-2 QS mod	ARNT TACC3 PPI
Cc1ccc(S(=O)(=O)Nc2ccc3c(c2)CC(=O)N([C@@H](C)CO)C[C@H](C)[C@@H](CN(C)S(=O)(=O)c2c(C)noc2C)O3)cc1	.	.	.	-
CCCC#Cc1cnc2c(c1)C(=O)N([C@H](C)CO)C[C@H](C)[C@@H](CN(C)C(=O)c1ccc3c(c1)OCO3)O2	.	.	.	-
COc1cccc(NC(=O)N[C@H]2CC[C@H](CC(=O)N3CCCCC3)O[C@@H]2CO)c1	.	.	.	-
CCC(C)(C)c1nnc(NC(=O)C2CCN(C(=O)c3ccco3)CC2)s1	26.6	-	-	-
CCCCN(C)CCNC(=O)c1ccc(Cn2c(=S)[nH]c3ccc(Br)cc3c2=O)cc1	-	77	-	-
COCC#Cc1cnc2c(c1)C(=O)N([C@@H](C)CO)C[C@H](C)[C@@H](CN(C)Cc1ccccc1F)O2	.	.	.	-
COc1cc(NC(=O)c2cc(-c3ccc4c(c3)OCO4)on2)cc(OC)c1OC	-	59	-	-
COc1ccc(F)cc1C(=O)C1CCCN(Cc2cnc(N3CCCC3)s2)C1 (centres undefined)	-	57	-	-
O=C(Nc1ncccc1O)c1cccc(S(=O)(=O)N2CCN(c3ccc(F)cc3)CC2)c1	.	.	.	-
CC(C)CCNC(=O)C1CCC(CNS(=O)(=O)c2cccc3nsnc23)CC1 (centres undefined)	-	55.7	-	-
COc1ccc(CN2CCN(Cc3nc4ccccc4s3)CC2CCO)c(C)c1C (centres undefined)	-	61	-	-
Cc1ccc(N2CCN(c3ccc(C)cc3)C2c2cccnc2)cc1	-	59	-	-
COc1cnc(-c2ccccn2)nc1Sc1ccc(F)cc1	-	-	-	46
N#Cc1ccc(NC(=O)Cn2cnc([N+](=O)[O-])c2)cc1	-	-	.	-
Cc1ccc(OCC(=O)N/N=C/c2cn(C)c3ccccc23)cc1	-	-	-	-
CCCCNC(=O)c1cc(-c2ccc(OC)cc2)on1	-	-	-	-
Cc1ccc(N2C(=O)c3ccccc3NC2C(C)Cc2ccc3c(c2)OCO3)cc1 (centres undefined)	-	55	-	-
COc1ccc(Cc2noc(CN3CCN(C4CCc5ccccc5C4)CC3)n2)cc1OC (centres undefined)	-	57	-	.
C[C@H](CO)N1C[C@H](C)[C@H](CN(C)C(=O)Nc2ccccc2)Oc2ccc(NC(=O)NC3CCCCC3)cc2C1=O	.	.	.	-
CN1CCN(S(=O)(=O)c2ccc(Oc3ccc(F)cc3Br)nc2)CC1	-	-	-	-
CCOc1ccccc1/C=N\Nc1cnn(Cc2ccccc2)c(=O)c1Cl	-	55.7	-	-
Cc1ccc(N=Nc2ccc(O)c(/C=N\NC(=O)c3ccc(N)cc3)c2)cc1C	11	-	-	-
CCn1c(C)nc2cc(C(=O)N/N=C/c3cccc(O)c3O)ccc21	43	-	-	.
O=C(CC1CC2CCC1C2)OCC(=O)c1c[nH]c2ccccc12 (centres undefined)	-	-	-84	-
COc1ccc(N2CCN(C(=O)CN(C)S(=O)(=O)c3cc(C)ccc3OC)CC2)cc1	465	-	-	-
SMILES	HIF activator	T cruzi inh	AI-2 QS mod	ARNT TACC3 PPI
Cc1noc(C)c1S(=O)(=O)Nc1ccc2c(c1)C(=O)N([C@H](C)CO)C[C@H](C)[C@@H](CN(C)Cc1ccc(-c3ccccc3)cc1)O2	.	.	.	-
O=C(O)c1cc2ccccc2cn1	.	.	.	77
Cc1ccc(S(=O)(=O)CCc2nnc(NC(=O)c3cnccn3)s2)cc1	-	-	-	-
O=[N+]([O-])c1cc([N+](=O)[O-])c2cccnc2c1Oc1ccccc1O	-	-	-	-
COc1ccc(CNC(=O)CN(Cc2ccccc2)S(=O)(=O)c2ccc(Cl)cc2)cc1	-	74.2	-	-
C[C@@H]1CN([C@H](C)CO)C(=O)c2cccc(NS(=O)(=O)c3ccccc3)c2O[C@@H]1CN(C)S(C)(=O)=O	.	.	.	-
Cc1ccc(S(=O)(=O)N[C@@H]2C=C[C@H](CC(=O)N3CCc4ccccc4C3)O[C@@H]2CO)cc1	.	.	.	-
